Rows were chosen to be rich in hits. Some 3.5% of all compounds tested hit in one or more screens of this group.
mABHD4 FP – ABHD4 (mouse) inhibition, primary FP screen | Q8VD66 | purified mABHD4, FP-Rh probe fluorescence polarization | inhibition, % at 8.92 µM | actives 0.54% (n = 370,000) | AID 720543;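 active = inhibition exceeding the mean over every tested compound plus 3 SD, cut at about 30% in these data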
Target sequence (Q8VD66 whole entry, looked up): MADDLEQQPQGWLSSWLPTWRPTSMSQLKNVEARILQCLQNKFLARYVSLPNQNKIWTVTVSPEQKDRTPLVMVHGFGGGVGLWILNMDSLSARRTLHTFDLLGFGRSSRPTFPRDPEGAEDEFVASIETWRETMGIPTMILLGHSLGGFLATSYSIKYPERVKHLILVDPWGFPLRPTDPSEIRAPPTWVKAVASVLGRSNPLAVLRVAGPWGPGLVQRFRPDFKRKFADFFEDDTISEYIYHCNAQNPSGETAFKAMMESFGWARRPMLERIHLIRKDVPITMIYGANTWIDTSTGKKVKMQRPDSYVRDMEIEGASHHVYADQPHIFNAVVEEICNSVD
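Doses – 8.92 µM, single dose · Material – wild-type mouse ABHD4 protein · Replication – single well per compound (singlicate) · Measure – percent inhibition of probe binding, normalized to plate controls · Schedule – 45 min compound pre-incubation plus 60 min probe step, 25 °C · Detection – fluorescence polarization with parallel and perpendicular emission, 525/598 nm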
HTRA1 inhibitor – blocks human HTRA1 serine peptidase; Q92743; recombinant HTRA1, FP-rhodamine activity-based probe, fluorescence polarization; inhibition, % at 5.96 µM; actives 0.5% (n = 340,000); in the data active = inhibition above about 36%
TCR-CD3 inh – human TCR-CD3 binding inhibition. TAMRA-labeled TCR probe fluorescence, biochemical. inhibition, % at 9.4 µM. actives 0.37% (n = 360,000);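 note: recombinant mutant TCR 2C K166C tagged with TAMRA read by polarization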
PRMT1 FP inh – PRMT1 (human) inhibition, primary screen. actives 1.3% (n = 370,000). recombinant PRMT1, activity-based probe fluorescence polarization. Q99873. inhibition, % at 2.79 µM;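 active = inhibition above about 21% made by adding two undisclosed values, limit read from the data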
rCAG RNA binder – molecules binding r(CAG) RNA repeats. r(CAG) RNA repeat, TO-PRO-1 dye displacement fluorescence. AID 651821. actives 1.3% (n = 370,000). inhibition, % at 3 µM;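 active = inhibition above the plate cutoff, the mean of all test compounds on that plate plus 3 SD, cut at about 35% in these data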;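 note: higher means more dye released from RNA so lower well fluorescence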
SIAE inh – blocks human sialic acid acetylesterase; actives 0.69% (n = 370,000); SIAE FP-Rh probe binding, fluorescence polarization; AID 1053197; inhibition, % at 9.66 µM;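 active = inhibition above a cutoff: mean of compounds within the control limits plus 3 SD of those, cut at about 17% in these data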
BSA TAMRA ctr – counter-screen for TCR-CD3 interaction inhibitors: BSA probe; shares compounds with TCR-CD3 inh; TAMRA-labeled BSA probe fluorescence counterscreen; inhibition, % at 9.4 µM; actives 10% (n = 1,200); AID 652035; in the data active = inhibition above about 23%
TCR-CD3 inh conf – TCR-CD3 interaction inhibition, confirmation | shares compounds with TCR-CD3 inh | TAMRA-labeled TCR probe fluorescence binding assay | actives 48% (n = 1,200) | inhibition, % at 9.4 µM
Hits are given with their value; n = inactive; x = no result shown; ! = not confirmed by another sample. Cut-off read from the data, not from the text of the source, unless noted: active = inhibition above about 19%; inactive = the rest.

SMILES	mABHD4 FP	HTRA1 inhibitor	TCR-CD3 inh	PRMT1 FP inh	rCAG RNA binder	SIAE inh	BSA TAMRA ctr	TCR-CD3 inh conf
O=C(CCc1nc2ccccc2s1)OCC(=O)c1ccccc1	n	n	n	n	n	n	x	x
COc1ccc(C(=O)NNC(=S)NC(=O)c2cccnc2)cc1	n	n	38	n	n	n	n	37
O=C(OC12CCCN(C1)/C(=C/c1cccnc1)C2)C1CCCCC1 (stereo not drawn)	n	x	x	n	n	n	x	x
Cc1ccc(-c2ccc(/C=N/N3C(=O)C4C5C=CC(CC5)C4C3=O)o2)c([N+](=O)[O-])c1 (stereo not drawn)	n	n	22	n	n	n	n	n
O=C(CSc1nnc(Cc2cccs2)n1-c1ccc(Cl)cc1)Nc1ccc(OCc2ccccc2)cc1	n	x	x	n	n	n	x	x
C=CCN(c1ccccc1)S(=O)(=O)c1ccc2c(c1)oc(=O)n2C	n	n	64	n	n	n	n	n
Nn1c(SCC(=O)N2c3ccccc3Sc3ccc(Cl)cc32)nnc1-c1cc(-c2ccc(F)cc2)n[nH]1	n	x	x	n	n	n	x	x
O=C(NNC(=O)c1c(O)c2ccccc2[nH]c1=O)c1ccccc1Br	n	n	27	n	n	n	n	n
Nc1c(C(=O)NCC(O)c2ccccc2)cnn1-c1ccccc1 (stereo not drawn)	n	x	x	n	n	n	x	x
CC1(C(=O)NS(C)(=O)=O)CCN1C(=O)CC(c1ccccc1)c1ccccc1 (stereo not drawn)	n	x	n	n	n	n	x	x
N#CCC(=O)Nc1ccc(C(=O)NCCC(c2ccccc2)c2ccccc2)cc1	n	n	21	n	n	n	n	n
CN1CCc2c(c3ccccc3n2Cc2ccccc2)C1	n	n	n	n	n	n	n	n
C=CCn1c(CNC(=O)c2cccs2)nnc1SCC(=O)Nc1ccc(C(=O)O)cc1	n	n	n	n	n	n	x	x
COc1ccc(C2=NOC(C)(c3nnc(-c4ccc(Cl)cc4)o3)C2)cc1 (stereo not drawn)	n	n	34	n	n	n	n	n
O=C(Oc1ccc(C(=S)N2CCOCC2)cc1)c1ccc(Br)cc1	n	n	n	n	n	n	x	x
NC1=NC[C@H](Cc2ccc(O)cc2)N1CCc1cccc(F)c1	n	n	33	n	n	n	n	n
O=c1c2ccccc2c(C=Nc2ccccc2O)c(O)n1-c1nccs1	n	n	61	n	n	n	n	50
CCN1CCN(Cc2ccc(NC(=O)c3ccc(C)c(NC(=O)c4c[nH]c5cc(C(F)(F)F)ccc5c4=O)c3)cc2C(F)(F)F)CC1	n	n	24	n	n	n	n	21!
COc1ccc(C(=O)NNC(=S)NC(=O)c2ccc(F)cc2)cc1Br	n	x	20	n	n	n	n	n
Cc1ccc(NC(=O)CN2C(=O)N/C(=C/c3ccc(C)s3)C2=O)cc1	n	n	n	n	n	n	x	x
COc1ccc(CN(C)C(=O)C2CCCN(c3nc4ccccc4o3)C2)cc1 (stereo not drawn)	n	x	x	n	n	n	x	x
Cc1c(NC(=S)N/N=C/c2ccc([N+](=O)[O-])cc2O)c(=O)n(-c2ccccc2)n1C	n	n	24	n	n	n	n	n
Nn1c(SCC(=O)Nc2cccc3ccccc23)nnc1-c1cc(-c2ccc(Cl)cc2)n[nH]1	n	x	x	n	n	n	x	x
Cc1ccc(Cn2cc(COC(=O)N3CCCC3)nn2)cc1	n	x	x	n	n	n	x	x
C=CCOc1ccc(C2NC(=S)NC3=C2CCc2ccccc23)cc1 (stereo not drawn)	n	n	n	n	n	n	x	x
Cc1cc2cc(CNC(=O)c3ccc(S(=O)(=O)N4CCCCC4)cc3)ccc2[nH]1	n	n	20	n	n	n	n	n
NC(=O)[C@@H]1CC2(CC(c3cccc(NC(=O)CC(c4ccccc4)c4ccccc4)c3)=NO2)CN1C(=O)c1ccc(Cl)cc1 (stereo partly drawn)	n	n	35	n	n	n	n	20
